From ChEMBL document CHEMBL1124098, “N-terminal requirements of small peptide anticoagulants based on hirudin54-65” (J Med Chem, 1988)
Starred links: 1 amine or outer side, 2 acyl side, 3 side chain; linkers in the order of their positions; H or OH if unused. Non-standard residues stand in square brackets, D forms with d. Residues, ends and D or L forms follow the SMILES beside them. *: point of attachment. Hydrocinnamoyl = O=C(CCc1ccccc1)*; Phg = N[C@H](C(=O)O)c1ccccc1; Suc = O=C(CCC(=O)[*:2])[*:1]; X1 = O=C(/C=C/c1ccccc1)*; Bz = O=C(c1ccccc1)*

Experiment: In vitro Inhibition of fibrin clot formation relative to a blank control after thrombin addition to plasma in human
Format: functional, cell-free
In short: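 Fasted donor human plasma collected in 0.1% EDTA (final), filter-sterilized, stored at -20 °C. Bovine thrombin (0.2 pmol) preincubated with peptide 10 min at 24 °C. Then 1:10 diluted plasma in NaCl/sodium phosphate was added. Buffer pH 7.4 with 0.1% BSA.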

Row | Molecule | IC50 [µM]
1 | CC[C@H](C)[C@H](NC(=O)[C@H](CCC(=O)O)NC(=O)[C@H](CCC(=O)O)NC(=O)c1ccccc1)C(=O)N1CCC[C@H]1C(=O)N[C@@H](CCC(=O)O)C(=O)N[C@@H](CCC(=O)O)C(=O)N[C@@H](Cc1ccc(O)cc1)C(=O)N[C@@H](CC(C)C)C(N)=O (Bz-EEIPEEYL-NH2) | > 250
2 | CC[C@H](C)[C@H](NC(=O)[C@H](CCC(=O)O)NC(=O)[C@H](CCC(=O)O)NC(=O)[C@H](Cc1ccccc1)NC(=O)CCC(=O)O)C(=O)N1CCC[C@H]1C(=O)N[C@@H](CCC(=O)O)C(=O)N[C@@H](CCC(=O)O)C(=O)N[C@@H](Cc1ccc(O)cc1)C(=O)N[C@@H](CC(C)C)C(=O)N[C@@H](CCC(N)=O)C(=O)O (Suc-FEEIPEEYLQ-OH) | 1.7
3 | H-FEEIPEEYLQ-OH | 34
4 | CC[C@H](C)[C@H](NC(=O)[C@H](CCC(=O)O)NC(=O)[C@H](CCC(=O)O)NC(=O)[C@@H](NC(=O)[C@H](CC(=O)O)NC(=O)CN)c1ccccc1)C(=O)N1CCC[C@H]1C(=O)N[C@@H](CCC(=O)O)C(=O)N[C@@H](CCC(=O)O)C(=O)N[C@@H](Cc1ccc(O)cc1)C(=O)N[C@@H](CC(C)C)C(=O)N[C@@H](CCC(N)=O)C(=O)O (H-GD[Phg]EEIPEEYLQ-OH) | > 250
5 | CC[C@H](C)[C@H](NC(=O)[C@H](CCC(=O)O)NC(=O)[C@H](CCC(=O)O)NC(=O)CCc1ccccc1)C(=O)N1CCC[C@H]1C(=O)N[C@@H](CCC(=O)O)C(=O)N[C@@H](CCC(=O)O)C(=O)N[C@@H](Cc1ccc(O)cc1)C(=O)N[C@@H](CC(C)C)C(N)=O (Hydrocinnamoyl-EEIPEEYL-NH2) | > 250
6 | CC[C@H](C)[C@H](NC(=O)[C@H](CCC(=O)O)NC(=O)[C@H](CCC(=O)O)NC(=O)/C=C/c1ccccc1)C(=O)N1CCC[C@H]1C(=O)N[C@@H](CCC(=O)O)C(=O)N[C@@H](CCC(=O)O)C(=O)N[C@@H](Cc1ccc(O)cc1)C(=O)N[C@@H](CC(C)C)C(N)=O (X1-EEIPEEYL-NH2) | > 250
